# High-throughput results as filed in PubChem.
# GAA850 FXN act = activators of GAA850 frataxin (FXN) promoter | HEK293 lucGAA850 FXN promoter luciferase reporter, 24 h; percent of 10 µM SAHA response | activation, % at 6 µM | 360,000 compounds, 0.56% hits | AID 540364;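 active = activation above the average of all compounds screened plus 3 SD, cutoff fixed separately per campaign, cut at about 7.5% in these data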;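 note: 0% = DMSO wells and 100% = 10 µM SAHA wells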
# SENP1 inh = inhibitors of human SENP1 SUMO protease catalytic domain; Q9P0U3; recombinant SENP1 catalytic domain, CyPet-SUMO1-YPet FRET cleavage; inhibition, % at 10 µM; 360,000 compounds, 0.21% hits; AID 624204;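 active = inhibition at least 30% at 10 µM, raw YFP signal under a set limit, fluorescence ratio 0.5 to 1.5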;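 note: 0% = enzyme with DMSO and 100% = no enzyme wells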
#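 System: Recombinant human SENP1 catalytic domain, His6-tagged | Incubation: Enzyme reaction for 50 min at room temperature, dark | Medium: Tris pH 8 with BME, BSA, NP40 and catalase | Also added: 25 nM SUMO1 FRET substrate | Compound: 10 µM single point, 0.5% DMSO | Measured by: FRET fluorescence in CFP and YFP emission channels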
# HDAC3 inhib = blocks human histone deacetylase 3 | O15379 | recombinant HDAC3, fluorogenic peptide/trypsin coupled, fluorescence | inhibition, % at 8.3 µM | 320,000 compounds, 0.15% hits | AID 2718; in the data active = inhibition above about 26%, passing the limit was not always enough
# Target sequence (O15379 whole entry, looked up): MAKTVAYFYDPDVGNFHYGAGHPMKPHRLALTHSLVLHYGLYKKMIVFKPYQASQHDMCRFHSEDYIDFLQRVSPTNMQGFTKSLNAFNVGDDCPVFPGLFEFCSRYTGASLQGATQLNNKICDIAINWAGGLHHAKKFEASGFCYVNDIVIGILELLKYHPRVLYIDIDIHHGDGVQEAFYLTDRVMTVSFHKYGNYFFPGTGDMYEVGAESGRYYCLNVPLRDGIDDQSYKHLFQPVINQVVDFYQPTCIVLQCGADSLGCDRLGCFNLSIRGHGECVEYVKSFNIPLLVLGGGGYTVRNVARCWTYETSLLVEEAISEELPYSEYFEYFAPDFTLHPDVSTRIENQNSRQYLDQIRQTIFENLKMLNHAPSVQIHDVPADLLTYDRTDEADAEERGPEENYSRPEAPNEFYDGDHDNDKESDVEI
# CTSL1 counter = cathepsin L1 inhibition, PFM18AAP counter-screen; recombinant F. hepatica cathepsin L1, Z-Leu-Arg-MCA fluorescence; inhibition, % at 5.96 µM; 300,000 compounds, 0.49% hits;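 active = inhibition above the mean of all tested compounds plus 3 SD, set per screening campaign, cut at about 17% in these data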;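 note: 0% = plate median of test compound wells and 100% = 1 µM Z-Phe-Ala-diazomethylketone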
# M18AAP inhibitor = blocks P. falciparum M18 aspartyl aminopeptidase; recombinant PfM18AAP, H-Glu-NHMec fluorogenic cleavage; inhibition, % at 7.35 µM; 290,000 compounds, 1.2% hits; AID 1822;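 active = inhibition above the campaign mean inhibition over all tested compounds plus 3 SD, cut at about 28% in these data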;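 note: 0% = plate median of test compound wells and 100% = 2 mM ZnCl2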
# AHR act = human AHR activation; 320,000 compounds, 2.5% hits; AHR-responsive luciferase reporter cells, luminescence; P35869; activation, % at 5 µM; in the data active = activation above about 47%;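 note: 0% = vehicle wells and 100% = reference agonist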
# * hit, by the source's call; nt = not tested or not shown. Sampled rows, rich in hits. Any-hit rate of the full collection: about 4.2%.
SMILES,GAA850 FXN act,SENP1 inh,HDAC3 inhib,CTSL1 counter,M18AAP inhibitor,AHR act
Cc1[nH]c2ccccc2c1/C=N/Nc1ccc(F)cc1F,nt,nt,3,1,-3,78*
O=C(O)c1ccc(N/N=C/C=C/c2ccccc2[N+](=O)[O-])cc1,7,1,4,8,41*,22
CCN1CCN(CC(=O)Nc2ccc(N(C)C)cc2)CC1,1,2,-3,-7,-1,-2
Clc1cccc(/C=N/Nc2nnc(Cl)c3ccccc23)c1,1,2,1,1,6,50*
CC(=O)C1=C(C)OC2(O)c3ccccc3C(=O)C12O (centres undefined),1,1,1,51*,1,-2
CCn1c(NCc2ccc3c(c2)OCO3)nc2ccccc21,1,-3,13,1,-8,69*
N#Cc1c(NC(=O)c2ccc(Cn3cc(Br)cn3)o2)sc2c1CCCCC2,1,-11,9,-1,3,48*
CC(C)[C@H](NC(=O)c1ccccc1)C(=O)OCC(=O)c1ccc(S(=O)(=O)N2CCCCC2)cc1,0,2,12,35*,nt,0
COc1cc(/C=C/C(=O)c2ccc3c(c2)OCO3)cc(Cl)c1O,-1,-24,15,1,32*,13
COc1cccc(CN(C)C(=O)c2cc(S(=O)(=O)NC3CCCCC3)ccc2C)c1OC,1,-1,0,nt,nt,0
COC(=O)c1[nH]c2cc(OC)c(OC)cc2c1NC(=O)c1cccc(OC)c1,3,-6,3,-1,4,62*
C#CCn1cccc(C(=O)Nc2ccc(OC)cc2)c1=O,2,-2,4,2,4,40
NC(=O)/C(=C\c1ccco1)NC(=O)c1ccco1,1,1,nt,nt,nt,nt
O=C1CSC(=S)N1c1ccc(F)c(Cl)c1,0,2,0,-3,28*,4
COc1ccc(-c2cc(-c3ccc(Cl)cc3)n[nH]2)c(O)c1,5,2,9,1,5,7
CC(C)C[C@H](NC(=O)c1[nH]cnc1C(=O)Nc1ccc(CNC(=O)OC(C)(C)C)cc1)C(=O)OC(C)(C)C,0,-2,52*,10,nt,0
c1ccc(CNc2nc3ccccc3n3cnnc23)nc1,3,-2,1,3,7,50*
COc1ccc(-c2cc(=O)c3ccccc3[nH]2)cc1,2,-4,-5,0,-4,38
COc1cc(C(Nc2ccccn2)c2ccc3ccc(C)nc3c2O)cc(OC)c1O (centres undefined),0,-7,7,3,30*,-2
COC(=O)Nc1nncs1,4,2,4,-1,0,-1
Cc1ccc(/C=C(\C#N)c2nn(-c3ccccc3)c(N)c2C#N)cc1,5,-20,4,-2,-2,0
Cc1ccc(C(=O)Nc2ccc3nccnc3c2)cc1,2,-1,-6,4,9,-13
Cc1cc(N)n2ncc(-c3ccc(Cl)cc3)c2n1,3,-4,-1,-4,3,69*
CCOC(OCC)c1nc(N)[nH]c(=O)c1CCCCc1ccccc1,-1,2,nt,nt,nt,nt
COc1cc(C(=O)NC(=S)Nc2nccs2)cc(OC)c1OC,2,-1,4,2,15,79*
SMILES,GAA850 FXN act,SENP1 inh,HDAC3 inhib,CTSL1 counter,M18AAP inhibitor,AHR act
C/C=C/c1cccc(-c2nc(C(=O)NC3CCCC3)cc3c2[C@@H](CCO)N(S(=O)C(C)(C)C)C3)c1 (some centres undefined),nt,-17,nt,nt,nt,nt
CCOc1ccccc1NC(=O)c1ccccc1NC(=O)c1ccco1,-1,7,7,1,2,70*
CSc1ccc(-c2sc(Nc3ccccc3)n[n+]2-c2ccccc2)cc1,3,-74,-2,-1,8,65*
S=c1nc(-c2ccccc2)n(-c2ccccc2)[nH]1,2,2,16,-5,30*,2
Nc1[nH]c(C(=O)c2ccccc2)c(-c2ccccc2C(F)(F)F)c1C(=O)NCc1ccc(F)cc1,nt,1,nt,nt,nt,nt
CC(=O)NS(=O)(=O)c1ccc(NC(=O)/C=C/c2cn(-c3ccccc3)nc2-c2ccccc2)cc1,-10,0,11,4,-1,-1
COc1ccc(S(=O)(=O)Nc2ccc(N(C)C(C)=O)cc2)cc1,2,1,0,3,5,2
CCOc1ccc(C2=Nn3c(nnc3-c3ccccc3OC)SC2)cc1,5,3,18,-2,2,42
Cn1cc([N+](=O)[O-])c(C(=O)NCc2cc3cc(Cl)ccc3[nH]2)n1,1,-2,2,1,8,48*
COc1ccc(/C=N/Nc2cc(C)nc(-n3nc(C)cc3C)n2)cc1,-4,2,15,2,-1,40
CN1CCN(c2ccc3c(c2)OC[C@@H](Cc2ccccc2)NS3(=O)=O)CC1,nt,0,nt,nt,nt,nt
COc1cc(C2CC(=O)Oc3cc(C)cc(C)c32)cc(OC)c1OC (centres undefined),0,-3,nt,nt,nt,nt
COCCCNC(=S)N/N=C/c1ccc(O)cc1,-1,1,-9,1,9,4
CC(OC(=O)CNC(=O)c1ccc(Cl)c(Cl)c1)C(=O)N1CCOCC1 (centres undefined),0,1,1,25*,nt,1
CCCOc1ccc(-c2cc(C(=O)NCC3CCCO3)c3ccccc3n2)cc1 (centres undefined),3,-1,-8,3,-2,51*
CC(C)(C)OC1NS(=O)(=O)OCC1NCOC(Cl)(Cl)Cl (centres undefined),1,-5,-1,17*,19,3
Cc1cc(NC(=O)c2ccc3c(c2)C(=O)N(c2cccc(C)c2C)C3=O)no1,1,2,9,-1,4,0
COCC(=O)N(C)C[C@H]1Oc2cc(C#Cc3cccnc3)ccc2S(=O)(=O)N([C@H](C)CO)C[C@H]1C,0,0,nt,nt,nt,nt
Nc1ccc2c3c(cccc13)C(=O)N(c1ccccc1)C2=O,1,-36,nt,nt,3,nt
O=C(NNC(=S)Nc1ccc(Cl)cc1)c1cccs1,2,2,-2,7,8,3
Cc1ccc(C)c(Nc2nc(N)c3ccccc3n2)c1,4,-13,4,0,5,10
Cc1ccc(Nc2c(N)c(=O)oc3ccccc23)cc1,-1,2,0,0,7,29
CCOc1ccc(C(=O)Nn2cnnc2)cc1,0,-1,-9,1,22,0
